Rows were chosen to be rich in hits. Some 1.7% of all compounds tested hit in one or more screens of this group.
Rpn11 inh: inhibitors of human proteasome Rpn11; O00487; human 26S proteasome, Ub4-pepOG fluorescence polarization; 20S core pre-blocked with epoxomicin; inhibition, % at 20 µM; actives 0.59% (n = 360,000); AID 588493;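 active = inhibition at 20 µM, scaled to each plate's controls, above about 33%, limit read from the data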
Target sequence (O00487 whole entry, looked up): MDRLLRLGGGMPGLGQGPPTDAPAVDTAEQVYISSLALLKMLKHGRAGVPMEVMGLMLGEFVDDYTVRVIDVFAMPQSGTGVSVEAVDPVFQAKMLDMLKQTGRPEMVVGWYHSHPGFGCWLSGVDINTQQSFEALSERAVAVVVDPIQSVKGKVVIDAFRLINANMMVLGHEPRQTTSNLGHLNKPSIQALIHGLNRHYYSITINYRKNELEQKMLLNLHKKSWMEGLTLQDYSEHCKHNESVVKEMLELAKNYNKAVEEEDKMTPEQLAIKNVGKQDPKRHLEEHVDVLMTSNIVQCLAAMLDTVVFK
UCH37 DUB inh: inhibitors of human deubiquitinating enzyme UCH37; Q9Y5K5; purified proteasome/UCH37, Ub-AMC cleavage fluorescence; inhibition, % (test concentration not listed); actives 0.33% (n = 330,000);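 active = mean inhibition over replicate wells above about 20%, limit read from the data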
Target sequence (Q9Y5K5 whole entry, looked up): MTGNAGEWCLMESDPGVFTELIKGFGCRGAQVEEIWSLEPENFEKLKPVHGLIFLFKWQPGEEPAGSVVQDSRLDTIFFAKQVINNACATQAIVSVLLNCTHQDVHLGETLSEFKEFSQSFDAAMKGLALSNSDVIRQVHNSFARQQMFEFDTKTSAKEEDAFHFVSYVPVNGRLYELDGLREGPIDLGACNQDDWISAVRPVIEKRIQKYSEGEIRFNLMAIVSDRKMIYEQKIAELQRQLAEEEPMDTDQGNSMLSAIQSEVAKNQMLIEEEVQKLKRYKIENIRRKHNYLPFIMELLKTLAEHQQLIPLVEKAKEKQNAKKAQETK
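Schedule: 30 min plus 25 min, room temperature / Material: human UCH37 within purified proteasomes / Technique: AMC fluorescence intensity at 355/460 nm / Buffer or medium: pH 7.4 Tris-HCl (50 mM) with ovalbumin, ATP-MgCl2, DTT / Controls: wells without proteasome as full block, compound-free enzyme plus substrate as uninhibited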
PLC-beta3 inh: inhibitors of human phospholipase C beta3. Purified PLC-beta3, fluorogenic substrate, fluorescence. inhibition, % at 12.2 µM. actives 0.18% (n = 370,000). Q01970; in the data active = inhibition above about 11%
PLCg1 inh: PLC-gamma1 (human) inhibition, primary screen. inhibition, % at 12.2 µM. purified PLC-gamma1, fluorogenic substrate, fluorescence. P19174. actives 0.84% (n = 370,000); in the data active = inhibition above about 9.5%
Of the large screens only hits and unclear results are named; the others gave an inactive call.

Cc1cccc(C=Nc2sc3c(c2C#N)CCN(Cc2ccccc2)C3)c1O	none (no result: Rpn11 inh, PLC-beta3 inh, PLCg1 inh)
O=[N+]([O-])c1cc(Cl)cc(C=NNC(=S)Nc2cc(S(=O)(=O)N3CCOCC3)ccc2Cl)c1O	UCH37 DUB inh 23 (no result: Rpn11 inh, PLC-beta3 inh, PLCg1 inh)
C#CCOCCOCCOCCNc1nc(N2CCN(C(=O)CCCCCCCCCCNC(=O)[C@@H](CCSC)n3cc(CCO)nn3)CC2)nc(N2CCN(C(=O)CCCCCCCCCCNC(=O)[C@H](CCCN=C(N)N)n3cc(C[C@@H](C)CC)nn3)CC2)n1	Rpn11 inh 118 (no result: UCH37 DUB inh, PLC-beta3 inh, PLCg1 inh)
O=C(NN=Cc1cccs1)c1ccc2ncccc2c1	none (no result: Rpn11 inh, PLC-beta3 inh, PLCg1 inh)
O=C(CCS(=O)(=O)c1ccc(F)cc1)Nc1nccs1	none (no result: UCH37 DUB inh)
CC1(C)Oc2cc(N)c([N+](=O)[O-])cc2O1	PLCg1 inh 32
CC(=O)N(C)C1=C(N2CCOCC2)C(=O)c2ccccc2C1=O	UCH37 DUB inh 22 (no result: PLC-beta3 inh, PLCg1 inh)
Cc1ccc(N2C(=O)[C@@H]3[C@H](C2=O)C2c4ccccc4C=CN2[C@@H]3C(=O)c2ccco2)cc1 (stereo partly drawn)	none
COc1ccc2nc(N3CCCCC3)c(/C=C3\SC(=S)NC3=O)cc2c1	Rpn11 inh 71
Cc1ccc([C@@H]2[C@@H]3C(=O)N(C)C(=O)[C@@H]3[C@]3(C)C(=O)N(Cc4ccccc4)CC(=O)N23)o1	UCH37 DUB inh 25
COc1ccc(C=Nn2c(-c3cccs3)n[nH]c2=S)cc1	none (no result: Rpn11 inh, PLC-beta3 inh, PLCg1 inh)
Cc1c(C)c2c(C)nn(-c3ccccc3)c2[nH]c1=O	none
O=S(=O)(c1ccccc1)C1(C2CC(c3ccccc3)=NO2)CC(O)C1 (stereo not drawn)	UCH37 DUB inh 28
CC(CCC1CC(C)OC1=O)=NNC(N)=O (stereo not drawn)	none (no result: Rpn11 inh, PLC-beta3 inh, PLCg1 inh)
COc1ccc2c(c1)C(C)=CC(C)(C)N2S(=O)(=O)c1ccc(C)cc1	UCH37 DUB inh 23
COC(=O)c1c(NC(=O)CC2Nc3cc(C)c(C)cc3NC2=O)sc(C)c1C (stereo not drawn)	Rpn11 inh 50 (no result: PLC-beta3 inh, PLCg1 inh)
COc1ccc(N2C(=O)[C@@H]3[C@H](C2=O)[C@H]2c4ccccc4C=CN2[C@@H]3C(=O)Nc2ccccc2)cc1	UCH37 DUB inh 30 (not shown: Rpn11 inh)
Cc1cc(/C=C(\C#N)c2nc3ccccc3[nH]2)c(C)n1C	UCH37 DUB inh 25
CC(=O)[C@@]1(O)CC[C@H]2[C@@H]3CCC4=CC(=O)CC[C@]4(C)[C@H]3[C@@H](O)C[C@@]21C	PLCg1 inh 11
Cc1cccnc1NC(=O)Nc1ccc(F)cc1	none
Cc1cc2c(cc1C)NC(CC(=O)NCc1ccccc1)C(=O)N2 (stereo not drawn)	Rpn11 inh 53
C#CCOCCOCCOCCNc1nc(N2CCN(C(=O)CCCCCCCCCCNC(=O)[C@H](CCCCN)n3cc(C[C@@H](C)CC)nn3)CC2)nc(N2CCN(C(=O)CCCCCCCCCCNC(=O)[C@H](CCCN=C(N)N)n3cc(C[C@@H](C)CC)nn3)CC2)n1	Rpn11 inh 128 (no result: UCH37 DUB inh, PLC-beta3 inh, PLCg1 inh)
COc1cc(C=NNC(=O)Cn2nc([N+](=O)[O-])cc2C)cc(Br)c1OCc1ccccc1	none (no result: Rpn11 inh, PLC-beta3 inh, PLCg1 inh)
Cc1ccc(/C=C2\SC(=S)N(/N=C/c3cc([N+](=O)[O-])ccc3O)C2=O)o1	Rpn11 inh 46 (no result: UCH37 DUB inh, PLC-beta3 inh, PLCg1 inh)
NC(=O)c1c(N=Cc2cccnc2)sc2c1CCCC2	none (no result: Rpn11 inh, PLC-beta3 inh, PLCg1 inh)
Cc1n[nH]c(=S)n1N=Cc1ccc(Br)o1	none (no result: Rpn11 inh, PLC-beta3 inh, PLCg1 inh)
CC(=O)C1=C(C)NC(SCC(=O)c2cc(Cl)ccc2Cl)=C(C#N)C1c1ccco1 (stereo not drawn)	Rpn11 inh 47
Cc1csc(SCC(=O)NC(=O)Cc2ccccc2)n1	none
CN1C(=O)c2cc(NC(=O)Nc3ccccc3)ccc2OC[C@H]2O[C@@H](CC(=O)NCc3ccc(-c4ccccc4)cc3)CC[C@@H]21	none (no result: Rpn11 inh, UCH37 DUB inh)
CCCCCCCC1CC(C(C)=NNC(N)=O)OC1=O (stereo not drawn)	none (no result: Rpn11 inh, PLC-beta3 inh, PLCg1 inh)
O=C(N/C(=C\c1ccc(Cl)cc1)C(=O)N1CCOCC1)c1ccc([N+](=O)[O-])cc1	PLCg1 inh 15
C=CCN1C(=O)C(Cc2ccccc2)SC1=NN=Cc1cccs1 (stereo not drawn)	none (no result: Rpn11 inh, PLC-beta3 inh, PLCg1 inh)
CC(=O)c1nn(-c2cccc(Br)c2)cc1C(=O)c1ccco1	none
C#CCOCCOCCOCCNc1nc(N2CCOCC2)nc(N2CCN(C(=O)[C@H]([C@@H](C)CC)n3cc(CCCN=C(N)N)nn3)CC2)n1	PLCg1 inh 10
CC(=O)[C@@H]1[C@@H]2C(=O)N(Cc3ccccc3)C(=O)[C@@H]2C2c3ccccc3C=CN21 (stereo partly drawn)	UCH37 DUB inh 58
CC1(C)CC(Cc2ccc(C(=O)c3ccccc3)cc2)N(C(=O)OC(C)(C)C)N1 (stereo not drawn)	PLCg1 inh 11 (no result: UCH37 DUB inh)
CC1CCCN(c2cc(N(C)CCO)c([N+](=O)[O-])c3nonc23)C1 (stereo not drawn)	UCH37 DUB inh 22
Cc1cccc(CCN2C(N(C)C)=NC[C@@H]2CC(C)C)c1	UCH37 DUB inh 33
CC(C)Oc1ccccc1C=NNC(=O)C1CC1	none (no result: Rpn11 inh, PLC-beta3 inh, PLCg1 inh)
O=C(CNC(=O)c1ccccn1)NN=Cc1ccccc1	none (no result: Rpn11 inh, PLC-beta3 inh, PLCg1 inh)
O=C(NN=C/C=C/c1ccccc1)c1ccncc1	none (no result: Rpn11 inh, PLC-beta3 inh, PLCg1 inh)
Cc1cc(C)nc(NN=Cc2ccccc2OCc2ccc([N+](=O)[O-])cc2)n1	none (no result: Rpn11 inh, PLC-beta3 inh, PLCg1 inh)
COc1cccc(C=NN2CCN(C3c4ccccc4-c4ccccc43)CC2)c1O	none (no result: Rpn11 inh, PLC-beta3 inh, PLCg1 inh)
CCOc1ccc(Oc2c(C=NNC(=O)C3CC3)c(C)nn2-c2ccccc2)cc1	none (no result: Rpn11 inh, PLC-beta3 inh, PLCg1 inh)
COc1ccc(CC(C)=NNC(=O)c2ccc(C)cc2C)cc1	none (no result: Rpn11 inh, PLC-beta3 inh, PLCg1 inh)
CN(C)c1nc(NN=Cc2ccccc2O)nc(Nc2ccc(F)cc2)n1	none (no result: Rpn11 inh, PLC-beta3 inh, PLCg1 inh)
CCOC(=O)C(=NNc1ccc(C(C)=O)cc1)c1csc(Nc2ccccc2)n1	none (no result: Rpn11 inh, PLC-beta3 inh, PLCg1 inh)
O=C(COc1ccc2ccccc2c1)NN=Cc1ccccn1	none (no result: Rpn11 inh, PLC-beta3 inh, PLCg1 inh)
CSc1ccc(CNC(=O)C2(C)CCCN(C(C)=O)C2)cc1 (stereo not drawn)	PLC-beta3 inh 11 (no result: UCH37 DUB inh)
Brc1cccc(-c2nc(-c3ccncc3)no2)c1	none
CC(=O)N(C1=C(N2CCOCC2)C(=O)c2ccccc2C1=O)c1ccc(C(=O)O)cc1	UCH37 DUB inh 24
CC(=NOC(=O)c1c(-c2ccccc2Cl)noc1C)c1ccncc1	none (no result: Rpn11 inh, PLC-beta3 inh, PLCg1 inh)
O=C(CN1CCCC1)Nc1ccc(F)cc1	none
COc1ccc(C=Nn2c(C)nc3sc(C)c(C)c3c2=O)cc1OC	none (no result: Rpn11 inh, PLC-beta3 inh, PLCg1 inh)
COc1ccccc1C(c1nnnn1Cc1ccco1)N1CCN(c2cccc(C)c2C)CC1 (stereo not drawn)	none
COc1cccc(-c2nnc(SC(C(=O)c3c[nH]c4ccccc34)c3ccccc3)n2C)c1 (stereo not drawn)	UCH37 DUB inh 29
NC(=O)CSc1nnc2sc3ccccc3n12	UCH37 DUB inh 24
